Measurements taken from ChEMBL document CHEMBL1140989, “Synthesis, penetrability and intracellular targeting of fluorescein-tagged peptoids and peptide-peptoid hybrids” (Bioorg Med Chem, 2009).
Square brackets hold non-standard residues; d marks the D form. Peptide text beside a SMILES is read from it. * marks the point of attachment. X1 = O=C(O)c1cc(C(=O)*)ccc1-c1c2ccc(=O)cc-2oc2cc(O)ccc12; Gly(N-(CH2)6NH2) = NCCCCCCNCC(=O)O; Ahx = NCCCCCC(=O)O

Tests used:
Format in all cases: cell-based
HeLa = assay: Cytotoxicity against human HeLa cells after 24 hrs by MTT assay
Method in brief: (§1)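 Cells kept in 10 µM peptoid in medium. Viability read by MTT 24 h after compound addition, absorbance at 570 nm.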

K562 = assay: Cytotoxicity against human K562 cells after 24 hrs by MTT assay; details: k562, 24 h; method in brief: as §1
L929 = assay: Cytotoxicity against mouse L929 cells after 24 hrs by MTT assay; details: l929, 24 h; method in brief: as §1

Measured: Activity

NCCCCCCN(CC(N)=O)C(=O)CN(CCCCCCN)C(=O)CN(CCCCCCN)C(=O)CCCCCNC(=O)c1ccc(-c2c3ccc(=O)cc-3oc3cc(O)ccc23)c(C(=O)O)c1
Non-toxic: all assays above

NCCCCCCN(CC(N)=O)C(=O)CCCCCNC(=O)c1ccc(-c2c3ccc(=O)cc-3oc3cc(O)ccc23)c(C(=O)O)c1
Non-toxic: all assays above

NCCCCCCN(CC(N)=O)C(=O)CN(CCCCCCN)C(=O)CN(CCCCCCN)C(=O)CN(CCCCCCN)C(=O)CN(CCCCCCN)C(=O)CCCCCNC(=O)c1ccc(-c2c3ccc(=O)cc-3oc3cc(O)ccc23)c(C(=O)O)c1
Non-toxic: all assays above

NCCCCCCN(CC(N)=O)C(=O)CN(CCCCCCN)C(=O)CN(CCCCCCN)C(=O)CN(CCCCCCN)C(=O)CN(CCCCCCN)C(=O)CN(CCCCCCN)C(=O)CN(CCCCCCN)C(=O)CCCCCNC(=O)c1ccc(-c2c3ccc(=O)cc-3oc3cc(O)ccc23)c(C(=O)O)c1 ({X1-Ahx}-[Gly(N-(CH2)6NH2)][Gly(N-(CH2)6NH2)][Gly(N-(CH2)6NH2)][Gly(N-(CH2)6NH2)][Gly(N-(CH2)6NH2)][Gly(N-(CH2)6NH2)][Gly(N-(CH2)6NH2)]-NH2)
Non-toxic: all assays above
